Assay results taken from ChEMBL document CHEMBL1123657, “Anthrapyrazole anticancer agents. Synthesis and structure-activity relationships against murine leukemias” (J Med Chem, 1987).

What was measured:
[1] = test system: L1210; test: Compound was tested in vitro against murine L1210 leukemia; IA means inactive.; type: functional, cell-based, Mus musculus
[2] = test system: P388; test: Optimal dose per injection in mg/kg required to inhibit growth of P388 leukemia cells in mice; type: functional, Mus musculus
Procedure, shortened: (§1)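 P388 leukemia implanted ip in mice; drug given ip on days 1 and 5 (ip/ip; D1,5), dosed in mg/kg per injection. Read-out is treated/control (T/C, %) with cures counted, reported at the optimal dose.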

[3] = test system: P388; test: Inhibition of P388 leukemia cells in mice, measured as percent treated to the control values with the number of 30 day survivors; type: functional, Mus musculus; procedure, shortened: as §1
[4] = test system: P388; test: Activity against P388 leukemia cells in mice, by intraperitoneal dosing and net log tumor cell kill was reported; type: functional, Mus musculus
[5] = test system: B16; test: Optimal dose per injection in mg/kg required to inhibit growth of murine B-16 melanoma in vivo; type: functional, Mus musculus
Procedure, shortened: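 Murine B-16 melanoma in vivo: tumor implanted ip, compound given ip on days 1–9 (ip/ip; D1–9), dosed as mg/kg per injection. Activity expressed as T/C (%) plus number of cures, taken at the optimal dose.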

[6] = test system: L1210; test: Tested in vitro against murine L1210 leukemia.; type: functional, cell-based; details: Mus musculus

SMILES	IC50 [1]	Dose [2]	T/C [3]	Activity [4]	Optimal dose [5]	IC50 [6]
CCN(CC)CCCCNc1ccc2c3c(nn2CCO)-c2ccccc2C(=O)c13.Cl	Not Active	300 mg/kg	115%	-1.3		
CCN(CC)CCn1nc2c3c(c(NCCC(=O)O)ccc31)C(=O)c1ccccc1-2	Not Active	12.5 mg/kg	117%	-1.3		
Cl.O=C1c2ccccc2-c2nn(CCO)c3ccc(NCCN4CCNCC4)c1c23	Not Active	50 mg/kg	109%	-1.3		
CCN(CC)CC(O)Cn1nc2c3c(c(NCCN)ccc31)C(=O)c1c(O)ccc(O)c1-2.Cl (stereo unspecified)	Not Active	6.25 mg/kg	262%	>6.7		
COCCn1nc2c3c(c(NCCN)ccc31)C(=O)c1c(O)ccc(O)c1-2.Cl	Not Active	50 mg/kg	127%	-0.6		
Cl.O=C1c2ccccc2-c2nn(CCO)c3ccc(NCCN4CCOCC4)c1c23	Not Active	25 mg/kg	100%	-1.5		
CN(CCNc1ccc2c3c(nn2CCNCCO)-c2c(O)ccc(O)c2C(=O)c13)C(=O)OCc1ccccc1	Not Active					
Cl.NCCCNCCCCNCCCNc1ccc2c3c(nn2CCNCCO)-c2c(O)ccc(O)c2C(=O)c13	Not Active	12.5 mg/kg	145%	0.6		
Cl.NCCNCCNc1ccc2c3c(nn2CCO)-c2c(O)ccc(O)c2C(=O)c13	Not Active	200 mg/kg	174%	1.2		
CSCCn1nc2c3c(c(NCCNCCO)ccc31)C(=O)c1c(O)ccc(O)c1-2.Cl	Not Active	6.25 mg/kg	140%	0.3		
Cl.NCCCCNc1ccc2c3c(nn2CCNCCO)-c2c(O)ccc(O)c2C(=O)c13	Not Active	100 mg/kg	173%	3.4		
CCN(CC)CCn1nc2c3c(c(NCCN(C)C(=O)OCc4ccccc4)ccc31)C(=O)c1c(O)ccc(O)c1-2	Not Active					
CCN(CC)CCn1nc2c3c(c(NCCNCCO)ccc31)C(=O)c1c(O)ccc(O)c1-2.Cl		12.5 mg/kg	264%	>6.8	6 mg/kg	130 nM
Cl.NCCCNc1ccc2c3c(nn2CCCNCCO)-c2c(O)ccc(O)c2C(=O)c13		100 mg/kg	185%	3.4		1800 nM
CCN(CC)CCNc1ccc2c3c(nn2CCN(CC)CC)-c2ccccc2C(=O)c13.Cl		50 mg/kg	106%	-1.4		390 nM
Cl.O=C1c2c(O)ccc(O)c2-c2nn(CCNCCO)c3ccc(NCCCNCCO)c1c23		6.25 mg/kg	254%	>6.8		1800 nM
CCN(CC)CCn1nc2c3c(c(NCCNC)ccc31)C(=O)c1ccccc1-2.Cl		25 mg/kg	138%	0.7		27 nM
CN(C)CCNCCn1nc2c3c(c(NCCNCCO)ccc31)C(=O)c1c(O)ccc(O)c1-2.Cl		50 mg/kg	226%	>6.8		1400 nM
CCN(CC)CCCNc1ccc2c3c(nn2CCO)-c2ccccc2C(=O)c13.Cl	Not Active	200 mg/kg	104%	-1.5		
Cl.O=C1c2ccccc2-c2nn(CCO)c3ccc(NCCNCCO)c1c23		25 mg/kg	125%	-0.9		1800 nM

SMILES	IC50 [1]	Dose [2]	T/C [3]	Activity [4]	Optimal dose [5]	IC50 [6]
CCN(CC)CCCCNc1ccc2c3c(nn2CCN(CC)CC)-c2ccccc2C(=O)c13.Cl		25 mg/kg	107%	-1.4		620 nM
Cl.Cn1nc2c3c(c(NCCN)ccc31)C(=O)c1c(O)ccc(O)c1-2		12.5 mg/kg	138%	0		240 nM
Cl.O=C1c2c(O)ccc(O)c2-c2nn(CCO)c3ccc(NCCN4CCOCC4)c1c23		400 mg/kg	122%	-1.2		1100 nM
CCCCCCNc1ccc2c3c(nn2CCN(CC)CC)-c2ccccc2C(=O)c13.Cl		200 mg/kg	110%	-1.4		2000 nM
CN(C)CCCn1nc2c3c(c(NCCN)ccc31)C(=O)c1c(O)ccc(O)c1-2.Cl		12.5 mg/kg	230%	6.6		200 nM
Cl.OCCNCCNc1ccc2c3c(c4ccccc4c(O)c13)N=N2		100 mg/kg	126%	-0.8		2200 nM
Cl.NCCCCCNc1ccc2c3c(nn2CCNCCO)-c2c(O)ccc(O)c2C(=O)c13	Not Active	100 mg/kg	150%	1.5		
CN(C)CCNCCNc1ccc2c3c(nn2CCN)-c2c(O)ccc(O)c2C(=O)c13.Cl		50 mg/kg	242%	6.4		930 nM
CCN(CC)CCNc1ccc2c3c(c4ccccc4c(O)c13)N=N2.Cl		400 mg/kg	111%	-1.4		1500 nM
Cl.O=C1c2ccccc2-c2nn(CCNCCO)c3ccc(NCCO)c1c23		25 mg/kg	139%	0.1		750 nM
Cl.O=C1c2c(O)ccc(O)c2-c2nn(CCCNCCO)c3ccc(NCCNCCO)c1c23	Not Active	100 mg/kg	275%	>7		
O=C(O)CCNc1ccc2c3c(nn2CCO)-c2ccccc2C(=O)c13	Not Active	25 mg/kg	98%	-1.6		
Cl.NCCn1nc2c3c(c(NCCCNCCO)ccc31)C(=O)c1c(O)ccc(O)c1-2		6.25 mg/kg	194%	3.4		870 nM
CN1CCN(c2ccc3c4c(nn3CCNCCO)-c3c(O)ccc(O)c3C(=O)c24)CC1.Cl		12.5 mg/kg	192%	3.8		430 nM
COCCn1nc2c3c(c(NCCNCCO)ccc31)C(=O)c1c(O)ccc(O)c1-2.Cl		100 mg/kg	140%	0.3		1600 nM
CCN(CC)CCCCCCCNc1ccc2c3c(nn2CCO)-c2ccccc2C(=O)c13.Cl	Not Active	100 mg/kg	98%	-1.6		
CCN(CC)CCNc1ccc2c3c(nn2C)-c2ccccc2C(=O)c13.Cl		400 mg/kg	98%	-1.5		670 nM
CNCCn1nc2c3c(c(NCCNCCO)ccc31)C(=O)c1c(O)ccc(O)c1-2.Cl		3.12 mg/kg	324%	>6.8		440 nM
CN(C)CCn1nc2c3c(c(NCCN)ccc31)C(=O)c1c(O)ccc(O)c1-2.Cl		12.5 mg/kg	263%	>6.6		220 nM
